Reference: ChEMBL document CHEMBL1158369, “Hansch analysis of substituted benzoic acid benzylidene/furan-2-yl-methylene hydrazides as antimicrobial agents” (Eur J Med Chem, 2009)

Assays:
Candida albicans = assay: Antifungal activity against Candida albicans after 48 hrs by tube dilution method; assay type: functional
Outline: (§1)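 Twofold serial dilutions of test and standard compounds in Sabouraud dextrose broth (I.P.); C. albicans incubated 37 °C for 48 h, A. niger 25 °C for 7 d. Growth read visually; MIC is lowest concentration without visible growth.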

Staphylococcus aureus = assay: Antibacterial activity against Staphylococcus aureus after 24 hrs by tube dilution method; assay type: functional
Outline: (§2)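 Twofold serial dilutions of test and standard compounds in double strength nutrient broth (I.P.); tubes incubated at 37 °C for 24 h. Growth judged visually; MIC taken as lowest concentration with no visible turbidity.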

Escherichia coli = assay: Antibacterial activity against Escherichia coli after 24 hrs by tube dilution method; assay type: functional; outline: as §2
Bacillus subtilis = assay: Antibacterial activity against Bacillus subtilis after 24 hrs by tube dilution method; assay type: functional; outline: as §2
[1] = Lipophilicity, log P of the compound; assay type: physicochemical; settings: octanol/water
Aspergillus niger = assay: Antifungal activity against Aspergillus niger after 7 days by tube dilution method; assay type: functional; outline: as §1

Row | Compound | -logMIC (Candida albicans) | -logMIC (Staphylococcus aureus) | -logMIC (Escherichia coli) | -logMIC (Bacillus subtilis) | logP [1] | -logMIC (Aspergillus niger)
1 | COc1ccc(/C=N/NC(=O)c2ccc(OC)c(OC)c2)cc1OC | 1.74 | 2.07 | 2.64 | 2.34 | 2.42 | 2.04
2 | Nc1ccc(C(=O)N/N=C/c2cccc([N+](=O)[O-])c2)cc1 | 1.66 | 1.98 | 2.56 | 2.29 | 2.6 | 1.8
3 | COc1ccc(/C=N/NC(=O)c2ccccc2Br)cc1OC | 1.76 | 2.52 | 2.63 | 2.35 | 3.71 | 2.06
4 | COc1ccc(/C=N/NC(=O)c2cc([N+](=O)[O-])ccc2Cl)cc1OC | 1.76 | 2.67 | 2.67 | 2.62 | 3.39 | 1.95
5 | O=C(N/N=C/c1cccc([N+](=O)[O-])c1)c1ccccc1Br | 1.75 | 2.35 | 2.49 | 2.65 | 4.17 | 1.75
6 | COc1ccc(/C=N/NC(=O)c2cc([N+](=O)[O-])cc([N+](=O)[O-])c2)cc1 | 1.74 | 2.2 | 2.64 | 2.42 | 3.08 | 1.8
7 | COc1ccc(C(=O)N/N=C/c2ccco2)cc1OC | 1.64 | 1.61 | 2.3 | 1.98 | 1.87 | 1.87
8 | COc1ccc(/C=N/NC(=O)c2ccc(C)cc2)cc1OC | 1.68 | 2.17 | 2.58 | 2.58 | 3.39 | 1.75
9 | O=C(N/N=C/c1cccc([N+](=O)[O-])c1)c1ccc(Cl)cc1 | 1.69 | 2.59 | 2.59 | 2.59 | 3.9 | 1.69
10 | O=C(N/N=C/c1ccco1)c1cc([N+](=O)[O-])cc([N+](=O)[O-])c1 | 1.69 | 1.99 | 2.47 | 2.29 | 2.28 | 1.69
11 | COc1ccc(/C=N/NC(=O)c2cccc([N+](=O)[O-])c2)cc1OC | 1.64 | 2.05 | 2.63 | 2.28 | 2.87 | 1.75
12 | COc1ccc(/C=N/NC(=O)c2ccc([N+](=O)[O-])cc2)cc1OC | 1.72 | 1.99 | 2.63 | 2.34 | 2.87 | 1.75
13 | OC(Cn1cncn1)(Cn1cncn1)c1ccc(F)cc1F [FLUCONAZOLE] | 2.64 | – | – | – | – | 2.64
14 | CCn1cc(C(=O)O)c(=O)c2cc(F)c(N3CCNCC3)cc21 [NORFLOXACIN] | – | 2.61 | 2.61 | 2.61 | – | –
